Series [1] is described as follows: folding enthalpy; higher = less favourable; fluorescence melt of hairpins on a sequencing array, two-state fit. The following applies: sodium 0.088 M. The procedure, abridged:
(§1)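 Folding enthalpy and melting temperature come from bootstrapped two-state fits to Cy3 fluorescence of library hairpins carrying annealed Cy3 and quencher oligos on a sequenced MiSeq flow cell. Imaging was done in 50 mM Na-HEPES pH 8.0, 25 mM NaCl, stepping by 2.5 °C up to 60 °C, and signals were normalised to pre-quench Cy3 and to control constructs. Results of four replicates were combined by inverse variance, and fitted temperatures were raised by 9.35 °C to match UV melts.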

Series [2] in a line: melting temperature; fluorescence melt of hairpins on a sequencing array, two-state fit, raised by 9.35 °C to match UV melts. The following applies: sodium 0.088 M. A digest of the protocol: as §1

For GCCTTGCGAAAGCAACGC ((.((((....)))).)), in series [1], the folding enthalpy is -14.3 kcal/mol. The Tm in series [2] stood at 54.7 °C.

As for GCATAGCGAAAGCAAGGC ((.(.((....)).).)), the folding enthalpy in series [1] is -14 kcal/mol. The Tm in series [2] amounted to 37.9 °C.

As for GATCCCGAAAGGGGCATC ((((((....)))..))), the folding enthalpy in series [1] is -11.6 kcal/mol. The Tm in series [2] turned out to be 35.6 °C.

Consider GCAGCTGGAAACGGTTGC (((.(.(....).).))), for which the folding enthalpy in series [1] was -29.1 kcal/mol. Besides, in series [2], the Tm is 41.1 °C.

For GATCGAATCCTCGATC ((((((....)))))), the folding enthalpy in series [1] was -41.1 kcal/mol. Moreover, in series [2], the Tm turned out to be 50.6 °C.

Take GGGACCACGAAAGTGCCC (((..(((....)))))): in series [1], the folding enthalpy is -15.7 kcal/mol. Moreover, the Tm in series [2] was 40 °C.

Take GCGTATTCACGC ((((....)))): the folding enthalpy in series [1] was -25.6 kcal/mol. In addition, in series [2], the Tm stood at 53 °C.

Take GTCACACGAAAGTGGAC (((.(((....)))))): the folding enthalpy in series [1] is -18.7 kcal/mol. Besides, the Tm in series [2] was 48.6 °C.

Consider GATCGACCATTCGATC ((((((....)))))), for which, in series [1], the folding enthalpy is -39.6 kcal/mol. Besides, the Tm in series [2] came out at 50.1 °C.

Consider GCGGACGGAAACGCCCGC ((((.((....)).)))), for which, in series [1], the folding enthalpy is -36.7 kcal/mol. Moreover, in series [2], the Tm came out at 67.8 °C.

GACCACGGAAACGTGATC ((.((((....)))).)): in series [1], the folding enthalpy was -19.9 kcal/mol. Moreover, in series [2], the Tm turned out to be 43.3 °C.

In the case of GATCGCTAGAGCGATC ((((((....)))))), the folding enthalpy in series [1] is -34.2 kcal/mol. In addition, the Tm in series [2] is 67.6 °C.

Turning to GTTCACGAAAGTGAGAAC ((((((....)))..))), the folding enthalpy in series [1] is -11.2 kcal/mol. Moreover, the Tm in series [2] worked out at 37.5 °C.

Regarding GGTGACGAAAGTCACACC ((((((....)))..))), the folding enthalpy in series [1] is -7.84 kcal/mol. For the same sequence, the Tm in series [2] was determined as 56 °C.

In the case of GTTATAGAAATATAAC ((((((....)))))), the folding enthalpy in series [1] is -17.1 kcal/mol. Also, in series [2], the Tm was 33.6 °C.

Turning to GCGTGGCGAAAGCCCGGC ((..(((....)))..)), the folding enthalpy in series [1] was -14.9 kcal/mol. Also, in series [2], the Tm amounted to 57.8 °C.

As for GTCTGACGAAAGTCGAC (((.(((....)))))), the folding enthalpy in series [1] is -16.9 kcal/mol. Also, in series [2], the Tm amounted to 49 °C.

In the case of GATGTCCGAAAGGATATC (((.(((....))).))), in series [1], the folding enthalpy was -35.6 kcal/mol. In addition, in series [2], the Tm is 52.3 °C.

Consider GATCAAAGTATTGATC ((((((....)))))), for which the folding enthalpy in series [1] is -29.8 kcal/mol. Moreover, the Tm in series [2] turned out to be 42.6 °C.

On to GACCGGGCGAAAGCCGTC (((..(((....)))))), for which the folding enthalpy in series [1] was -10.3 kcal/mol. Further, in series [2], the Tm is 40.4 °C.

Consider GATACAGGAAACTGCATC (((.(((....))).))), for which the folding enthalpy in series [1] was -28.4 kcal/mol. In series [2], the Tm was determined as 33.6 °C.

For the sequence GGGTACCCGAAAGGGCCC (((..(((....)))))), the folding enthalpy in series [1] was -18.6 kcal/mol. The Tm in series [2] amounted to 47.8 °C.

For GGATGAGGAAACTTATCC ((((.((....)).)))), the folding enthalpy in series [1] was -33.4 kcal/mol. Also, the Tm in series [2] turned out to be 38.6 °C.

On to GGACTCGAAAGAGCGTCC ((((((....)))..))), for which the folding enthalpy in series [1] is -16 kcal/mol. Also, the Tm in series [2] was found to be 32 °C.

Turning to GCGACGGCTCGC ((((....)))), the folding enthalpy in series [1] was -13.3 kcal/mol. Besides, the Tm in series [2] amounted to 49.5 °C.

Regarding GATGCACGAAAGTGGATC (((.(((....))).))), the folding enthalpy in series [1] is -37.5 kcal/mol. Further, the Tm in series [2] worked out at 54.9 °C.

Regarding GGCTGCCGAAAGGCCGCC (((.(((....))).))), the folding enthalpy in series [1] is -18.5 kcal/mol. Further, in series [2], the Tm is 65 °C.

For the sequence GTGTCGCGAAAGCGCCAC (((.(((....))).))), the folding enthalpy in series [1] is -25.7 kcal/mol. For the same sequence, the Tm in series [2] amounted to 57.7 °C.

Turning to GGCTACTCGAAAGAGGCC (((..(((....)))))), the folding enthalpy in series [1] is -30 kcal/mol. In addition, the Tm in series [2] worked out at 45.7 °C.

On to GGGTGCGGAAACGTGCCC (((..((....))..))), for which the folding enthalpy in series [1] was -39.8 kcal/mol. The Tm in series [2] came to 57.3 °C.

As to GCACCCGAAAGGGCGTGC ((((((....)))..))), the folding enthalpy in series [1] is -29.6 kcal/mol. Also, the Tm in series [2] stood at 51.2 °C.

Take GATCAGTACGCTGATC ((((((....)))))): in series [1], the folding enthalpy is -44.1 kcal/mol. In addition, the Tm in series [2] was 53.8 °C.

On to GTAGGTCCGAAAGGATAC (((..(((....)))))), for which the folding enthalpy in series [1] was -12.1 kcal/mol. The Tm in series [2] came out at 28.8 °C.

With GGCCCCGAAAGGGGTGCC ((((((....)))..))), the folding enthalpy in series [1] is -12.1 kcal/mol. Further, in series [2], the Tm was 59.1 °C.

Take GCGGACCTCCGC ((((....)))): in series [1], the folding enthalpy was -27.4 kcal/mol. The Tm in series [2] came to 55.9 °C.

Take GCTAATACGAAAGTAAGC (((..(((....)))))): the folding enthalpy in series [1] is -14.1 kcal/mol. In addition, in series [2], the Tm worked out at 29.5 °C.

Turning to GTGGTTGGAAACAATCGC (.(.(((....))).).), in series [1], the folding enthalpy is -23.3 kcal/mol. Besides, the Tm in series [2] stood at 35 °C.

(Values after the array DNA melting data of Ke et al. (doi:10.1101/2024.01.08.574731).)
